Data taken from ChEMBL document CHEMBL1145762, “Antiplatelet activity of synthetic pyrrolo-benzylisoquinolines” (Bioorg Med Chem Lett, 2003).

Legend:
Assay type in all cases: functional, organism-based
[1] = organism: Homo sapiens; assay: Inhibitory activity against arachidonic acid-induced platelet aggregation at a concentration of 100 uM was determined
Outline: (§1)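 Platelets preincubated with test compound, aspirin or DMSO (0.5%, control) at 37 °C for 3 min, then aggregation inducer added (arachidonic acid, collagen, PAF or thrombin). IC50 values given as means ± S.E. (n=3).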

[2] = organism: Homo sapiens; assay: Antiplatelet aggregation (platelet activating factor-induced) activity at a concentration of 2 ng/mL; outline: as §1
[3] = organism: Homo sapiens; assay: Antiplatelet aggregation (thrombin-induced) activity at a concentration of 0.1 U; outline: as §1
[4] = organism: Homo sapiens; assay: Antiplatelet aggregation (collagen-induced) activity at a concentration of 10 ug/mL; outline: as §1

IC50 [1]	IC50 [2]	IC50 [3]	IC50 [4]	SMILES
52.8 µM	84.8 µM	> 100 µM	30 µM	COc1cc2c(cc1OC)C1=C(c3ccc(Cl)cc3)C(=O)C(=O)N1CC2
78.3 µM	> 100 µM	> 100 µM	44.9 µM	COc1cc2c(cc1OC)C1=C(c3ccccc3Cl)C(=O)C(=O)N1CC2
72.7 µM	> 100 µM	> 100 µM	29.8 µM	COc1cc2c(cc1OC)C1=C(c3ccc(Br)cc3)C(=O)C(=O)N1CC2
> 100 µM	> 100 µM	> 100 µM	39.8 µM	COc1cc2c(cc1OC)C1=C(c3ccccc3Br)C(=O)C(=O)N1CC2
45.5 µM	> 100 µM	> 100 µM	23.3 µM	COc1cc2c(cc1OC)C1=C(c3cccc(Br)c3)C(=O)C(=O)N1CC2
53.8 µM	> 100 µM	> 100 µM	37.5 µM	COc1cc2c(cc1OC)C1=C(c3cccc(Cl)c3)C(=O)C(=O)N1CC2
21 µM	> 100 µM	> 100 µM	6.1 µM	COc1cccc(C2=C3c4cc(OC)c(OC)cc4CCN3C(=O)C2=O)c1
15.2 µM	33.2 µM	30.7 µM	9.15 µM	COc1ccc(C2=C3c4cc(OC)c(OC)cc4CCN3C(=O)C2=O)cc1
65.5 µM	> 100 µM	> 100 µM	35.8 µM	COc1cc2c(cc1OC)C1=C(c3ccccc3OC)C(=O)C(=O)N1CC2
44.6 µM	> 100 µM	> 100 µM	22.4 µM	CC(=O)Oc1ccccc1C(=O)O [ASPIRIN]
